# Results reported in PMC9321909 (British Journal of Haematology, 2022).
# System: relapsed/refractory B‐cell malignancies
# Assay: Anti-tumour activity assessment by disease-specific tumour response criteria
# Type: in vivo, human (Chinese patients)
# Outline: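 Oral test compound at 320 mg QD or 160 mg BID until progression or unacceptable toxicity. Investigators assessed response every 12 weeks for one year after the first dose, then every 24 weeks. Criteria were iwCLL for CLL, NCI Working Group NHL criteria for SLL, FL, MZL and MCL, and International Workshops on WM criteria for WM. 95% CIs for rates were computed by Clopper–Pearson.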
# [1] = part I, 160 mg BID, CLL/SLL (n = 5)
# [2] = part I, 160 mg BID, NHL (n = 5)
# [3] = part I, 160 mg BID, Total (N = 11)
# [4] = part I, 320 mg QD, CLL/SLL (n = 4)
# [5] = part I, 320 mg QD, Total (N = 10)
compound,measurement,setting,value
C=CC(=O)N1CCC([C@@H]2CCNc3c(C(N)=O)c(-c4ccc(Oc5ccccc5)cc4)nn32)CC1 [zanubrutinib],Best overall response: CR,CLL/SLL (n = 9),3 (33.3) n (%)
same,Best overall response: CRi,CLL/SLL (n = 9),0 (0.0) n (%)
same,Best overall response: Discontinued prior to first assessment,CLL/SLL (n = 9),0 (0.0) n (%)
same,Best overall response: MR,CLL/SLL (n = 9),0 (0.0) n (%)
same,Best overall response: PD,CLL/SLL (n = 9),0 (0.0) n (%)
same,Best overall response: PR,CLL/SLL (n = 9),5 (55.6) n (%)
same,Best overall response: PR‐L,CLL/SLL (n = 9),1 (11.1) n (%)
same,Best overall response: Stable disease,CLL/SLL (n = 9),0 (0.0) n (%)
same,Best overall response: VGPR,CLL/SLL (n = 9),0 (0.0) n (%)
same,Complete response rate,CLL/SLL (n = 9),3 (33.3) n (%)
same,Overall response rate,CLL/SLL (n = 9),9 (100.0) n (%)
same,Partial response rate (PR or better),CLL/SLL (n = 9),8 (88.9) n (%)
same,median PFS,CLL/SLL patients,44.3 months
same,Best overall response: CR,FL (n = 26),4 (15.4) n (%)
same,Best overall response: CRi,FL (n = 26),0 (0.0) n (%)
same,Best overall response: Discontinued prior to first assessment,FL (n = 26),3 (11.5) n (%)
same,Best overall response: MR,FL (n = 26),0 (0.0) n (%)
same,Best overall response: PD,FL (n = 26),4 (15.4) n (%)
same,Best overall response: PR,FL (n = 26),8 (30.8) n (%)
same,Best overall response: PR‐L,FL (n = 26),0 (0.0) n (%)
same,Best overall response: Stable disease,FL (n = 26),7 (26.9) n (%)
same,Best overall response: VGPR,FL (n = 26),0 (0.0) n (%)
same,Complete response rate,FL (n = 26),4 (15.4) n (%)
same,Overall response rate,FL (n = 26),12 (46.2) n (%)
same,Partial response rate (PR or better),FL (n = 26),12 (46.2) n (%)
same,Best overall response: CR,MCL (n = 2),1 (50.0) n (%)
same,Best overall response: CRi,MCL (n = 2),0 (0.0) n (%)
same,Best overall response: Discontinued prior to first assessment,MCL (n = 2),0 (0.0) n (%)
same,Best overall response: MR,MCL (n = 2),0 (0.0) n (%)
same,Best overall response: PD,MCL (n = 2),0 (0.0) n (%)
same,Best overall response: PR,MCL (n = 2),0 (0.0) n (%)
same,Best overall response: PR‐L,MCL (n = 2),0 (0.0) n (%)
same,Best overall response: Stable disease,MCL (n = 2),1 (50.0) n (%)
same,Best overall response: VGPR,MCL (n = 2),0 (0.0) n (%)
same,Complete response rate,MCL (n = 2),1 (50.0) n (%)
same,Overall response rate,MCL (n = 2),1 (50.0) n (%)
same,Partial response rate (PR or better),MCL (n = 2),1 (50.0) n (%)
same,Best overall response: CR,MZL (n = 5),0 (0.0) n (%)
same,Best overall response: CRi,MZL (n = 5),0 (0.0) n (%)
same,Best overall response: Discontinued prior to first assessment,MZL (n = 5),2 (40.0) n (%)
same,Best overall response: MR,MZL (n = 5),0 (0.0) n (%)
same,Best overall response: PD,MZL (n = 5),0 (0.0) n (%)
same,Best overall response: PR,MZL (n = 5),0 (0.0) n (%)
same,Best overall response: PR‐L,MZL (n = 5),0 (0.0) n (%)
same,Best overall response: Stable disease,MZL (n = 5),3 (60.0) n (%)
same,Best overall response: VGPR,MZL (n = 5),0 (0.0) n (%)
same,Complete response rate,MZL (n = 5),0 (0.0) n (%)
same,Overall response rate,MZL (n = 5),0 (0.0) n (%)
same,Partial response rate (PR or better),MZL (n = 5),0 (0.0) n (%)
same,Best overall response: CR,Total (N = 44),8 (18.2) n (%)
same,Best overall response: CRi,Total (N = 44),0 (0.0) n (%)
same,Best overall response: Discontinued prior to first assessment,Total (N = 44),5 (11.4) n (%)
same,Best overall response: MR,Total (N = 44),0 (0.0) n (%)
same,Best overall response: PD,Total (N = 44),4 (9.1) n (%)
same,Best overall response: PR,Total (N = 44),14 (31.8) n (%)
same,Best overall response: PR‐L,Total (N = 44),1 (2.3) n (%)
same,Best overall response: Stable disease,Total (N = 44),12 (27.3) n (%)
same,Best overall response: VGPR,Total (N = 44),0 (0.0) n (%)
same,Complete response rate,Total (N = 44),8 (18.2) n (%)
same,Overall response rate,Total (N = 44),23 (52.3) n (%)
same,Partial response rate (PR or better),Total (N = 44),22 (50.0) n (%)
same,Best overall response: CR,WM (n = 2),0 (0.0) n (%)
same,Best overall response: CRi,WM (n = 2),0 (0.0) n (%)
same,Best overall response: Discontinued prior to first assessment,WM (n = 2),0 (0.0) n (%)
same,Best overall response: MR,WM (n = 2),0 (0.0) n (%)
same,Best overall response: PD,WM (n = 2),0 (0.0) n (%)
same,Best overall response: PR,WM (n = 2),1 (50.0) n (%)
same,Best overall response: PR‐L,WM (n = 2),0 (0.0) n (%)
same,Best overall response: Stable disease,WM (n = 2),1 (50.0) n (%)
same,Best overall response: VGPR,WM (n = 2),0 (0.0) n (%)
same,Complete response rate,WM (n = 2),0 (0.0) n (%)
same,Overall response rate,WM (n = 2),1 (50.0) n (%)
same,Partial response rate (PR or better),WM (n = 2),1 (50.0) n (%)
same,complete response rate (CRR),all 44 patients,18.2%
same,overall response rate (ORR),all 44 patients,52.3%
same,median PFS,all patients,16.4 months
same,median DOR (PR‐L or better),all responders,13.9 months
same,median time to response,"all subtypes, responders (n = 23)",2.8 months
same,Complete response rate,[1],2 (40.0) n (%)
same,Overall response rate,[1],5 (100.0) n (%)
same,Partial response rate (PR or better),[1],4 (80.0) n (%)
same,Complete response rate,[2],1 (20.0) n (%)
same,Overall response rate,[2],3 (60.0) n (%)
same,Partial response rate (PR or better),[2],3 (60.0) n (%)
same,Complete response rate,[3],3 (27.3) n (%)
same,Overall response rate,[3],8 (72.7) n (%)
same,Partial response rate (PR or better),[3],7 (63.6) n (%)
same,Complete response rate,"part I, 160 mg BID, WM (n = 1)",0 (0.0) n (%)
same,Overall response rate,"part I, 160 mg BID, WM (n = 1)",0 (0.0) n (%)
same,Partial response rate (PR or better),"part I, 160 mg BID, WM (n = 1)",0 (0.0) n (%)
same,Complete response rate,[4],1 (25.0) n (%)
same,Overall response rate,[4],4 (100.0) n (%)
same,Partial response rate (PR or better),[4],4 (100.0) n (%)
same,Complete response rate,"part I, 320 mg QD, NHL (n = 5)",1 (20.0) n (%)
same,Overall response rate,"part I, 320 mg QD, NHL (n = 5)",3 (60.0) n (%)
same,Partial response rate (PR or better),"part I, 320 mg QD, NHL (n = 5)",3 (60.0) n (%)
same,Complete response rate,[5],2 (20.0) n (%)
same,Overall response rate,[5],8 (80.0) n (%)
same,Partial response rate (PR or better),[5],8 (80.0) n (%)
same,Complete response rate,"part I, 320 mg QD, WM (n = 1)",0 (0.0) n (%)
same,Overall response rate,"part I, 320 mg QD, WM (n = 1)",1 (100.0) n (%)
same,Partial response rate (PR or better),"part I, 320 mg QD, WM (n = 1)",1 (100.0) n (%)
same,Study day at disease progression,"patient 101 016, FL",Day 162
same,Study day at disease progression,"patient 102 002, CLL",Day 672
same,BOR by investigator,"patient 102 004, WM",Stable disease
same,Study day at disease progression,"patient 102 004, WM",Day 336
same,BOR by investigator,"patient 102 006, CLL",PR‐L
same,Study day at disease progression,"patient 102 006, CLL",Day 1345
same,CRR,patients with CLL/SLL,33.3%
same,median overall survival,total population,not reached
